ChEMBL document CHEMBL4842318, “A γ-lactam siderophore antibiotic effective against multidrug-resistant Pseudomonas aeruginosa, Klebsiella pneumoniae, and Acinetobacter spp” (Eur J Med Chem, 2021)

What was measured:
[1] = system: Acinetobacter baumannii; assay: Antibacterial activity against carbapenem susceptible Acinetobacter baumannii isolate PR-478 assessed as inhibition of bacterial growth in presence of 20 ug/ml sulbactam by microdilution method; format: functional; settings: dose 20 µg/ml
Procedure, shortened: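 MIC by broth microdilution using iron-depleted (Chelex-treated) cation-adjusted Mueller-Hinton broth and 6 × 10^4 cfu/mL inoculum. Compound serially diluted with sulbactam held constant at 20 μg/mL.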

[2] = system: Acinetobacter baumannii; assay: Antibacterial activity against carbapenem susceptible Acinetobacter baumannii isolate PR-464 assessed as inhibition of bacterial growth at 1:1 compound to sulbactam concentration by microdilution method; format: functional
Procedure, shortened: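 Broth microdilution MIC in Chelex-treated, iron-depleted cation-adjusted Mueller-Hinton broth, inoculum 6 × 10^4 cfu/mL. Compound and sulbactam combined 1:1 by mass in a 2-fold dilution series.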

[3] = system: Acinetobacter baumannii; assay: Antibacterial activity against carbapenem susceptible Acinetobacter baumannii isolate PR-340 assessed as inhibition of bacterial growth at 1:1 compound to sulbactam concentration by microdilution method
[4] = Antibacterial activity against carbapenem susceptible Acinetobacter nosocomialis isolate PR-365 assessed as bacterial growth inhibition by microdilution method; format: functional
Procedure, shortened: (§1)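 Broth microdilution MIC in iron-depleted (Chelex resin-treated) cation-adjusted Mueller-Hinton broth, following the protocol used for siderophore-containing antibiotics. Inoculum was lowered to 6 × 10^4 cfu/mL.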

[5] = system: Acinetobacter baumannii; assay: Antibacterial activity against carbapenem resistant Acinetobacter baumannii isolate PR-482 assessed as bacterial growth inhibition by microdilution method; format: functional
Procedure, shortened: (§2)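 Broth microdilution in Chelex-treated, iron-depleted cation-adjusted Mueller-Hinton broth, following the protocol used for siderophore-containing antibiotics; inoculum lowered to 6 × 10^4 cfu/mL; MIC read as growth inhibition, in μg/mL.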

[6] = system: Acinetobacter baumannii; assay: Antibacterial activity against carbapenem susceptible Acinetobacter baumannii isolate PR-452 assessed as inhibition of bacterial growth at 1:1 compound to sulbactam concentration by microdilution method; format: functional; procedure, shortened: as §1
[7] = system: Acinetobacter baumannii; assay: Antibacterial activity against carbapenem resistant Acinetobacter baumannii isolate PR-401 assessed as inhibition of bacterial growth at 1:1 compound to sulbactam concentration by microdilution method; format: functional
Procedure, shortened: (§3)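 Iron-depleted (Chelex-treated) cation-adjusted Mueller-Hinton broth microdilution; inoculum 6 × 10^4 cfu/mL. Test agent and sulbactam mixed 1:1 by mass and serially 2-fold diluted together. MIC in μg/mL.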

[8] = system: Acinetobacter baumannii; assay: Antibacterial activity against carbapenem resistant Acinetobacter baumannii isolate PR-319 assessed as inhibition of bacterial growth at 1:1 compound to sulbactam concentration by microdilution method; format: functional; procedure, shortened: as §3
[9] = system: Acinetobacter baumannii; assay: Antibacterial activity against carbapenem resistant Acinetobacter baumannii isolate PR-326 assessed as inhibition of bacterial growth in presence of 20 ug/ml sulbactam by microdilution method; format: functional; settings: dose 20 µg/ml
[10] = system: Acinetobacter baumannii; assay: Antibacterial activity against carbapenem resistant Acinetobacter baumannii isolate PR-380 assessed as inhibition of bacterial growth at 1:1 compound to sulbactam concentration by microdilution method; format: functional; procedure, shortened: as §3
[11] = Plasma concentration in SC dosed CD-1 mouse treated four times at 6 hrs interval measured after 0.167 hrs; format: ADME, organism-based
Procedure, shortened: (§4)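 CD-1 mice dosed SC at 50 mg/kg. Plasma sampled at 0.167 to 24 h, three individual mice per time point, reported as mean and SD in ng/mL.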

[12] = system: Acinetobacter baumannii; assay: Antibacterial activity against carbapenem susceptible Acinetobacter baumannii isolate PR-478 assessed as bacterial growth inhibition by microdilution method; format: functional; procedure, shortened: as §1
[13] = system: Acinetobacter baumannii; assay: Antibacterial activity against carbapenem resistant Acinetobacter baumannii isolate PR-384 assessed as inhibition of bacterial growth in presence of 20 ug/ml sulbactam by microdilution method; format: functional; settings: dose 20 µg/ml
[14] = system: Acinetobacter baumannii; assay: Antibacterial activity against carbapenem resistant Acinetobacter baumannii isolate PR-326 assessed as inhibition of bacterial growth at 1:1 compound to sulbactam concentration by microdilution method; format: functional; procedure, shortened: as §3
[15] = Metabolic stability in CD-1 mouse microsomes assessed as half life; format: ADME, Microsome
[16] = system: Acinetobacter baumannii; assay: Antibacterial activity against carbapenem resistant Acinetobacter baumannii isolate PR-399 assessed as bacterial growth inhibition by microdilution method; format: functional; procedure, shortened: as §2
[17] = system: Pseudomonas aeruginosa; assay: Antibacterial activity against wild type Pseudomonas aeruginosa isolate PR-688 leucine at 533 residue assessed as inhibition of bacterial growth by microdilution method; format: functional; procedure, shortened: as §1
[18] = system: Acinetobacter baumannii; assay: Antibacterial activity against carbapenem resistant Acinetobacter baumannii isolate PR-387 assessed as inhibition of bacterial growth in presence of 20 ug/ml sulbactam by microdilution method; format: functional; settings: dose 20 µg/ml
[19] = system: Pseudomonas aeruginosa; assay: Antibacterial activity against wild type Pseudomonas aeruginosa isolate PR-672 assessed as inhibition of bacterial growth by microdilution method; format: functional; procedure, shortened: as §1
[20] = Substrate activity at OXA-23 (unknown origin) assessed as Kcat by measuring hydrolysis by spectrophotometry; format: ADME
[21] = Antibacterial activity against carbapenem susceptible Acinetobacter nosocomialis isolate PR-412 assessed as bacterial growth inhibition by microdilution method; format: functional; procedure, shortened: as §1
[22] = system: Acinetobacter baumannii; assay: Antibacterial activity against carbapenem susceptible Acinetobacter baumannii isolate PR-434 assessed as bacterial growth inhibition by microdilution method; format: functional; procedure, shortened: as §1
[23] = Solubility of compound in pH 7.5 phosphate buffer by nephelometry; format: physicochemical
[24] = system: Acinetobacter baumannii; assay: Antibacterial activity against carbapenem resistant Acinetobacter baumannii isolate PR-384 assessed as bacterial growth inhibition by microdilution method; format: functional; procedure, shortened: as §2
[25] = system: Pseudomonas aeruginosa; assay: Antibacterial activity against wild type Pseudomonas aeruginosa isolate PR-604 assessed as inhibition of bacterial growth by microdilution method; format: functional; procedure, shortened: as §1
[26] = Substrate activity at IMP-1 (unknown origin) assessed as ratio of Kcat to Km by measuring hydrolysis by spectrophotometry; format: ADME
Procedure, shortened: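 Substrate hydrolysis (600 μM start) followed at 336 nm (Δε336 = −4362 M−1 cm−1, 0.2 cm cuvette) to completion; velocities over 10 s intervals along progress curve; Km, Vmax from double reciprocal plot, kcat = Vmax/[E].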

[27] = system: Acinetobacter baumannii; assay: Antibacterial activity against carbapenem resistant Acinetobacter baumannii isolate PR-325 assessed as inhibition of bacterial growth at 1:1 compound to sulbactam concentration by microdilution method; format: functional; procedure, shortened: as §3
[28] = system: Pseudomonas aeruginosa; assay: Antibacterial activity against wild type Pseudomonas aeruginosa isolate PR-673 leucine at 533 residue assessed as inhibition of bacterial growth by microdilution method; format: functional; procedure, shortened: as §1
[29] = system: Acinetobacter baumannii; assay: Antibacterial activity against carbapenem resistant Acinetobacter baumannii isolate PR-314 assessed as bacterial growth inhibition by microdilution method; format: functional; procedure, shortened: as §2
[30] = system: Acinetobacter baumannii; assay: Antibacterial activity against carbapenem resistant Acinetobacter baumannii isolate PR-345 assessed as inhibition of bacterial growth in presence of 20 ug/ml sulbactam by microdilution method; format: functional; settings: dose 20 µg/ml
[31] = system: Acinetobacter baumannii; assay: Antibacterial activity against carbapenem susceptible Acinetobacter baumannii isolate PR-452 assessed as bacterial growth inhibition by microdilution method; format: functional; procedure, shortened: as §1
[32] = system: Acinetobacter baumannii; assay: Antibacterial activity against carbapenem resistant Acinetobacter baumannii isolate PR-342 assessed as inhibition of bacterial growth in presence of 20 ug/ml sulbactam by microdilution method; format: functional; settings: dose 20 µg/ml
[33] = Metabolic stability in human microsomes assessed as half life; format: ADME, Microsome
[34] = system: Acinetobacter baumannii; assay: Antibacterial activity against carbapenem resistant Acinetobacter baumannii isolate PR-482 assessed as inhibition of bacterial growth in presence of 20 ug/ml sulbactam by microdilution method; format: functional; settings: dose 20 µg/ml; procedure, shortened: as §1
[35] = Plasma concentration in SC dosed CD-1 mouse treated four times at 6 hrs interval measured after 24 hrs; format: ADME, organism-based; procedure, shortened: as §4
[36] = system: Acinetobacter baumannii; assay: Antibacterial activity against carbapenem resistant Acinetobacter baumannii isolate PR-380 assessed as inhibition of bacterial growth in presence of 20 ug/ml sulbactam by microdilution method; format: functional; settings: dose 20 µg/ml

With `CC(C)(O/N=C(\C(=O)N[C@H]1CN2CC(C(=O)NCCN3C(=O)c4cc(O)c(O)cc4C3=O)=C(C(=O)O)N2C1=O)c1nc(N)sc1Cl)C(=O)O` the MIC [1] was at most 0.25 µg/mL, the MIC [2] was at most 0.25 µg/mL and the MIC [3] was 1 µg/mL. It also gave an MIC [4] of over 16 µg/mL, an MIC [5] of over 16 µg/mL and an MIC [6] of at most 0.25 µg/mL. It also gave an MIC [7] of 8 µg/mL, an MIC [8] of 4 µg/mL and an MIC [9] of at most 0.25 µg/mL. The MIC [10] was 16 µg/mL, the concentration at 0.167 h [11] was 47400 ng/mL and the MIC [12] was 16 µg/mL. It also gave an MIC [13] of over 16 µg/mL, an MIC [14] of 2 µg/mL and a t1/2 [15] of over 1 h. It also gave an MIC [16] of over 16 µg/mL, an MIC [17] of over 16 µg/mL and an MIC [18] of at most 0.25 µg/mL. For the same compound, the MIC [19] was at most 0.25 µg/mL, the Kcat [20] was “Nottraceable” and the MIC [21] was over 16 µg/mL. It also gave an MIC [22] of over 16 µg/mL, a solubility kinetic [23] of over 100 µM and an MIC [24] of over 16 µg/mL. It also gave an MIC [25] of at most 0.25 µg/mL, a Kcat/Km [26] of 3000 M⁻¹ s⁻¹ and an MIC [27] of over 16 µg/mL. For the same compound, the MIC [28] was over 16 µg/mL, the MIC [29] was over 16 µg/mL and the MIC [30] was at most 0.25 µg/mL. For the same compound, the MIC [31] was over 16 µg/mL, the MIC [32] was over 16 µg/mL and the t1/2 [33] was over 1 h. The MIC [34] was at most 0.25 µg/mL, the concentration at 24 h [35] was 601 ng/mL and the MIC [36] was at most 0.25 µg/mL.
